{"data": "Measured values collected from several papers", "note": "Compare with care: the assays were run in different laboratories."}
{"Compound": "N.N.[Cl][Pt][Cl]", "tested on": "CCD-18Co", "assay": "cell growth or viability, MTS", "setting": "72 h", "measurement": "IC50", "result": "64 µM"}
{"Compound": "CCN1CCc2c(sc3[nH]c(=O)n(O)c(=O)c23)C1", "tested on": "Human betaherpesvirus 5", "assay": "viral replication, inhibitor", "setting": "10 µM, 7 days", "measurement": "inhibition", "result": "-4.8%"}
{"Compound": "CCCCCCC#Cc1cncc(-c2nnc(Sc3ccc([N+](=O)[O-])cc3[N+](=O)[O-])n2C)c1", "tested on": "Mycobacterium tuberculosis", "assay": "microbial growth", "system": "ERDMAN", "measurement": "IC90", "result": "1.2 µM"}
{"Compound": "O=C(NCc1ccc(Cl)c(Cl)c1)c1nc(Cl)c2cccnc2c1O", "tested on": "Human betaherpesvirus 5", "assay": "viral replication, inhibitor", "system": "HFF", "measurement": "EC50", "result": "9.7 µM"}
{"Compound": "O=C1c2ccccc2C(c2ccccc2)C(=O)N1O (stereo not drawn)", "tested on": "Human betaherpesvirus 5", "assay": "viral replication, inhibitor", "setting": "10 µM, 7 days", "measurement": "inhibition", "result": "23%"}
{"Compound": "CCOC(=O)C1=C(N)N(c2ccc(C(=O)OCC)cc2)C(O)=C(C#N)C12C(=O)Nc1ccccc12 (stereo not drawn)", "tested on": "HepG2", "assay": "cell growth or viability, MTT", "setting": "100 µM, 24 h", "measurement": "viability", "result": "7.8%"}
{"Compound": "CN1CC[C@]23c4c5ccc(O)c4O[C@H]2[C@@H](O)C=C[C@H]3[C@H]1C5", "assay": "thermal pain", "system": "rat", "setting": "intraperitoneal", "measurement": "ED50", "result": "7.63 mg/kg"}
{"Compound": "Cc1c(C(=O)O)sc2[nH]c(=O)n(O)c(=O)c12", "tested on": "Human betaherpesvirus 5", "assay": "viral replication, inhibitor", "setting": "10 µM, 7 days", "measurement": "inhibition", "result": "11%"}
{"Compound": "CO[C@H]1/C=C/O[C@@]2(C)Oc3c(C)c(O)c4c(O)c(c(/C=N/N5CCN(C)CC5)c(O)c4c3C2=O)NC(=O)/C(C)=C\\C=C\\[C@H](C)[C@H](O)[C@@H](C)[C@@H](O)[C@@H](C)[C@H](OC(C)=O)[C@@H]1C", "tested on": "Mycobacterium tuberculosis", "assay": "microbial growth", "system": "ERDMAN", "measurement": "IC50", "result": "0.031 µM"}
{"Compound": "O=C(NCc1ccc(F)cc1)c1nc(Cl)c2cccnc2c1O", "tested on": "Human betaherpesvirus 5", "assay": "viral replication, inhibitor", "system": "HFF", "measurement": "EC50", "result": "8.3 µM"}
{"Compound": "CCCCCCC#Cc1cncc(-c2nnc(SCc3ccc(Cl)cc3)n2C)c1", "tested on": "Mycobacterium tuberculosis", "assay": "microbial growth", "system": "ERDMAN", "measurement": "IC90", "result": "8.1 µM"}
{"Compound": "Nc1ncnc2c([C@@H]3N[C@H](CO)[C@@H](O)[C@H]3O)c[nH]c12", "tested on": "human respiratory syncytial virus", "assay": "viral replication, inhibitor", "system": "MA104", "setting": "28.4 µM", "measurement": "inhibition", "result": "102%"}
